Test results from publication PMC6558985 (Nature chemical biology, 2019).
Positions count from the first letter of the chain named.

How the values were obtained:
Format in all cases: biochemical, D. melanogaster
[1] = molecular target: T1, Dm-spastin WT (Drosophila melanogaster, UniProt Q8I0P1, DEL311-372); experiment: Steady-state ATPase activity, NADH-coupled assay, Dm-spastin wildtype
T1 sequence (Q8I0P1 with tags, fused parts or gaps DEL311-372 limits assumed): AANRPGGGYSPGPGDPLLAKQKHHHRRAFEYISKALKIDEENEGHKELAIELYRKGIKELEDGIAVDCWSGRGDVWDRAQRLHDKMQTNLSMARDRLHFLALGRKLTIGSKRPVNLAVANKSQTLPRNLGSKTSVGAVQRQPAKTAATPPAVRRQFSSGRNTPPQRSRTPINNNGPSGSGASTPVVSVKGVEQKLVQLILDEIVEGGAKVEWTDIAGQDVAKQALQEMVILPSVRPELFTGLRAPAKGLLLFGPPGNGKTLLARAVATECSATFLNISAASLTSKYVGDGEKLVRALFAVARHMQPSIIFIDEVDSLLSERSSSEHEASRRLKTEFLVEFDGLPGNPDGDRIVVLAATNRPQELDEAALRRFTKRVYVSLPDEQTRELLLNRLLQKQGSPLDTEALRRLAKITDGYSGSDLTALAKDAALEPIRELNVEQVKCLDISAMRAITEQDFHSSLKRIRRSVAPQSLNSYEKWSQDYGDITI
Procedure, shortened: (§1)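 Recombinant Dm-spastin, wildtype or point mutants, assayed by steady-state ATPase with NADH-coupled read-out at 0.5 mM MgATP over a test-compound concentration series. Data were fit to a sigmoidal dose-response equation to give IC50, average ± s.d., n = 3. Separately, rates across ATP concentrations were fit to a cooperative Michaelis-Menten equation for kcat and K1/2.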

[2] = molecular target: T2, Dm-spastin Q488V (Drosophila melanogaster, UniProt Q8I0P1, DEL311-372/Q488V); experiment: Steady-state ATPase activity, NADH-coupled assay, Dm-spastin Q488V
T2 sequence (Q8I0P1 with tags, fused parts or gaps DEL311-372/Q488V limits assumed): T1 sequence (Q8I0P1 with tags, fused parts or gaps DEL311-372 limits assumed) with Q218V
Procedure, shortened: as §1

[3] = molecular target: T3, Dm-spastin N527C (Drosophila melanogaster, UniProt Q8I0P1, DEL311-372/N527C); experiment: Steady-state ATPase activity, NADH-coupled assay, Dm-spastin N527C
T3 sequence (Q8I0P1 with tags, fused parts or gaps DEL311-372/N527C limits assumed): T1 sequence (Q8I0P1 with tags, fused parts or gaps DEL311-372 limits assumed) with N257C
Procedure, shortened: as §1

[4] = molecular target: T4, Dm-spastin N527T (Drosophila melanogaster, UniProt Q8I0P1, DEL311-372/N527T); experiment: Steady-state ATPase activity, NADH-coupled assay, Dm-spastin N527T
T4 sequence (Q8I0P1 with tags, fused parts or gaps DEL311-372/N527T limits assumed): T1 sequence (Q8I0P1 with tags, fused parts or gaps DEL311-372 limits assumed) with N257T
Procedure, shortened: as §1

[5] = molecular target: T5, Dm-spastin S689A (Drosophila melanogaster, UniProt Q8I0P1, DEL311-372/S689A); experiment: Steady-state ATPase activity, NADH-coupled assay, Dm-spastin S689A
T5 sequence (Q8I0P1 with tags, fused parts or gaps DEL311-372/S689A limits assumed): T1 sequence (Q8I0P1 with tags, fused parts or gaps DEL311-372 limits assumed) with S419A
Procedure, shortened: as §1

[6] = molecular target: T6, Dm-spastin T692A (Drosophila melanogaster, UniProt Q8I0P1, DEL311-372/T692A); experiment: Steady-state ATPase activity, NADH-coupled assay, Dm-spastin T692A
T6 sequence (Q8I0P1 with tags, fused parts or gaps DEL311-372/T692A limits assumed): T1 sequence (Q8I0P1 with tags, fused parts or gaps DEL311-372 limits assumed) with T422A
Procedure, shortened: as §1

[7] = molecular target: T7, Dm-spastin (Drosophila melanogaster, UniProt Q8I0P1, DEL311-372); experiment: In vitro microtubule-severing assay; conditions: 2 µM inhibitor, 0.5 mM MgATP, 15 nM Dm-spastin
T7 sequence (Q8I0P1 with tags, fused parts or gaps DEL311-372 limits assumed): T1 sequence (Q8I0P1 with tags, fused parts or gaps DEL311-372 limits assumed)

IC50 [1]	selectivity for Dm-spastin over four other AAA proteins ([1]; 2 µM (Fig. 2 legend; text says 10 µM), 0.5 mM MgATP)	effect on kcat of Dm-spastin across a range of ATP concentrations ([1]; MgATP 0.027 to 3 mM)	IC50 [2]	IC50 [3]	reduction of potency by N527C mutation relative to Dm-spastin WT ([3]; P-loop mutation)	IC50 [4]	IC50 [5]	change of potency by S689A mutation relative to Dm-spastin WT ([5]; sensor-II mutation)	IC50 [6]	reduction of potency by T692A mutation relative to Dm-spastin WT ([6]; sensor-II mutation)	potency on Dm-spastin ATPase relative to compound 4 (more potent) ([1]; 0.5 mM MgATP)	Dm-spastin dependent microtubule-severing [7]	Structure (SMILES)	effect on K1/2 of Dm-spastin across a range of ATP concentrations ([1]; MgATP 0.027 to 3 mM)
1 ± 0.6 µM	increased selectivity for Dm-spastin	not substantial changes in kcat	~12.5 µM	2.9 ± 0.5 µM	~ 3 fold	> 30 µM	0.9 ± 0.2 µM	no substantial difference	1.5 ± 0.4 µM	~ 2 fold			CN1CCN(c2nc(Nc3cc(-c4ccccc4)[nH]n3)c3ccccc3n2)CC1 [compound 4, 2-(4-methylpiperazin-1-yl)-N-(5-phenyl-1H-pyrazol-3-yl)quinazolin-4-amine]	increases in K1/2 at higher compound concentrations
0.106 ± 0.035 µM											~ 10 fold	blocked	C[C@@H]1CNCCN1c1nc(Nc2cc(C(C)(C)C)[nH]n2)c2ccccc2n1 [compound 5, (R)-N-(5-(tert-butyl)-1H-pyrazol-3-yl)-2-(2-methyl-piperazin-1-yl)quinazolin-4-amine]	
